Results as given in the EternaBench riboswitch data.

Tested on: MS2 coat protein
Assay: apparent Kd, MS2 coat protein; higher = weaker binding; RNA-MaP array; FMN 200 µM where present
Summary of the method: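 In 100 mM Tris-HCl pH 7.5, 80 mM KCl, 4 mM MgCl2, BSA, DTT, yeast tRNA and Tween-20, SNAP-549-labelled MS2 coat protein was titrated from 0.7 or 1.5 nM, doubling to 3 µM, over designs transcribed by stalled E. coli RNA polymerase on Illumina sequencing-chip clusters. This was done first without ligand, then with ligand held constant. After green signal was normalised to red-channel RNA signal and control-cluster median Fmax, the apparent Kd was taken as the median of filtered per-cluster binding-curve fits.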

[1] = designed as: OFF switch for flavin mononucleotide, no ligand
[2] = ligand present: flavin mononucleotide, designed as: OFF switch for flavin mononucleotide
[3] = designed as: ON switch for flavin mononucleotide, no ligand
[4] = ligand present: flavin mononucleotide, designed as: ON switch for flavin mononucleotide

Row | Sequence | apparent Kd [1] [nM] | apparent Kd [2] [nM] | apparent Kd [3] [nM] | apparent Kd [4] [nM]
1 | AAAAAGUGAGGAUAUACGAAAAAAAAAAAAAAAAAAGGUGAACAUGAGGAUCACCCAUGUAGAAGGCACAAAAA | 311 | 243 |  | 
2 | CGCCGCACCGGCCUGCGGCAGGGUCAGGAUAUACAUGAGGAUCACCCAUGUGAACGGUGCCCAAUGUAGAAGGGACGAAAAGAA | 17.8 | 39.5 |  | 
3 | AAGAAACAUGAGGAUCACCCAUGUAAAUUCAAGAGAGGAUAUCGUACAUGGAAGAUUCAACGAGAAGGCUCUAGAA |  |  | 36.5 | 18.4
4 | AUGCAACAUGAGGAUCACCCAUGUGAGGAUAUCGUAUAAUACUGUUGAAAUAUUUAGACGAGAAGGCACACCGU | 29.7 | 47.3 |  | 
5 | GGGUACAUCAGAGGAUAUCAUGUAAAUACAUGAGGAUCACCCAUGUCGAUGGAGACAUCGGAGAUUGAGAAGGCCGAUGUACCG |  |  | 292 | 13.4
6 | AGUCGGAGCAGAGGAUAUAUACAUGAGGAUCACCCAUGUAAAUGGAAUAGCUGGAAACAGCAAGUAUAGAAGGCUGCUCCGACA | 39.5 | 118 |  | 
7 | GCACGAUAUCAGGAUAUGACUAGCCUCGGCUAGUCAGAAGGGAUGACAUGAGGAUCACCCAUGUGAUCACGUGC | 57.2 | 77.9 |  | 
8 | AGCUAGUCAGGAUAUACGUACAUGUCAUUAGACGUGAAGGGACAUGAGGAUCACCCAUGUAGAAGGGACUAGCA | 40 | 164 |  | 
9 | UUGGUUGUCGUAGGAUAUGUAGGAUAUUCCUACAUGAGGAUCACCCAUGUUCGCAUGGAAGAAGGACGGAAGGACGAUGACCAA |  |  | 233 | 153
10 | GCUUGUGAAGGAUAUACUGGCGGCAUGCGCUCGGCGCGCGCACAUGAGGAUCACCCAUGUAGAAGGUCAAACGU | 20.2 | 20.2 |  | 
11 | UUUUUCUGCUGAGGAUAUUGCUCGUGCGUACAUGAGGAUCACCCAUGUGUCUUGAUCCUCUUCUGCAAGAAGGCAGCUCUCUCU | 403 | 155 |  | 
12 | GACCGCGAGGGAGGAUAUGGAGCCUUAUUGGCUCCAGAAGGUCCAUAAGGGACAUGAGGAUCACCCAUGUGGGUUGAAGCGGUC |  |  | 155 | 57.2
13 | AAUAACAGAGGAUAUACUAUUUUAUGUGUUUGUUGUUUUAAACAUGAGGAUCACCCAUGUAGAAGGCUGAAUAA | 21 | 26 |  | 
14 | AAGGAUAGAGGAUAUACAUAGAUACAGAUUCGUGUAGAACUACAUGAGGAUCACCCAUGUAGAAGGCUAUCCUA | 16.8 | 46 |  | 
15 | GGAGGACAUGAGGAUCACCCAUGUGGAUGAACGCUAGGAUAUGCGUGCAGGAAGAGUGGAGCAGAAGGAGUGGGAU |  |  | 26.4 | 19.3
16 | GGUAGACAAAGUCUACCAAUACGAACAUGAGGAUCACCCAUGUAGGAUAUGCUACUCAAAGAGUAGCAGAAGGACAUGUGUCUU | 29.5 | 160 |  | 
17 | ACAUGAGGAUCACCCAUGUUAAACGAGGAUAUUUGACUGCACAUGAGGUUCGCCCAUGUCCUGCCGAAGAAGGUGUGAAUAAUU |  |  | 17.6 | 13.5
18 | UCCUGGCGAGGAUAUACAAUGUUUUUCGCGUUUUGUUUCGAACAUGAGGAUCACCCAUGUAGAAGGUGCUACUG | 38.3 | 41 |  | 
19 | UCAGAAGUCACAGGAUAUCCGGCGUAGCACACAGGAGAAGGGUGAUCACGAGCACAUGAGGAUCACCCAUGUGACAUUUGUGGG |  |  | 53.6 | 27.5
20 | AUACUAAAUGAAGGAUAUCUAAGCAUACACCUGAGAGAAGGUCAUUUUUACAUGAGGAUCACCCAUGUUGUGGUUAAUGGGUUA | 290 | 374 |  | 
21 | GGUACUCAAAGAGUACCUAUACGAACAUGAGGAUCACCCAUGUAGGAUAUGCUACUCAAAGAGUAGCAGAAGGACAUGUGCCUA | 18.6 | 108 |  | 

Row | Sequence | apparent Kd [1] [nM] | apparent Kd [2] [nM] | apparent Kd [3] [nM] | apparent Kd [4] [nM]
22 | GAUGCGAAUGUGAGGAUAUCGGAGUAUUUAAACUCUGAGAAGGCACAUGAGGAUCACCCAUGUCCGUGCGUCUA | 506 | 130 |  | 
23 | CCUGCACAUGAGGAUCACCCAUGUCAGGAUAUCUCGCCGUGAAGAGCAACACGGUAUUAGAGAAGGGACACGGG | 25.1 | 23.3 |  | 
24 | ACUAGAUGCGUGCAAUAACACAUGAGGAUCACCCAUGUGACACAGGAUAUAACCAGAUCAGAAAGUUAGAAGGGUGAGCACGCA |  |  | 29.6 | 18.9
25 | AGGUAGCAAGGAUAUACAUGAGGAUCACCCAUGUAAAUGCACGUUUAGGCCCUGCUAUGUAGAAGGUGCACCCG | 17.3 | 16.8 |  | 
26 | GGUGCACGCACAGGAUAUCCGGCGGAGCUCGUCGGAGAAGGGUGACAUGAGGAUCACCCAUGUACGUGCAACUCAGUUUGAGAG |  |  | 59.8 | 32.1
27 | CGAUAAAGGUGAGGAUAUGAGAAUAGAAAGAAAUCAGAAGGCACACAUGAGGAUCACCCAUGUGAGUUCUCGAGAUUACAUGGU | 15.5 | 17.9 |  | 
28 | AUUUAAUUUAGCGAGAUCACAUGAGGAUCACCCAUGUAUAUAUAGGAUAUCAGCUCGAAUAGAGCUGAGAAGGAUAUAUACCGC | 90.3 | 157 |  | 
29 | GUUUAGUGAGGAUAUGUGGCAUCGAUCGAGCGCGGUCGGCUACAGAAGGCACAUGAGGAUCACCCAUGUUUCUC | 39.5 | 413 |  | 
30 | GUUGUUUCUGAGGAUAUUAUUUUAUUCGAUUGAUAAGAAGGCAGUACAUGAGGAUCACCCAUGUGGGUUGUUUG | 60.6 | 122 |  | 
31 | UGGUACUAGGGAGGAUAUGGGAAGAUACAUGAGGAUCACCCAUGUUUAAGAAUGCCGUGAGGCAACUAGAAGGCCCUAGUACCU |  |  | 505 | 18.8
32 | AAAAAACAUGAGGAUCACCCAUGUAAGGAUAUGCGAAAAAAAAAAAAAAAAAAAAAAAGCAGAAGGUACAAAAA | 99.1 | 94.9 |  | 
33 | CUCAGACAUGAGGAUCACCCAUGUGAGGAUAUGAUGCGAUCGUCGAAAGACGAUAGCAUCAGAAGGCACAAAUG | 78.4 | 305 |  | 
34 | UUUUUACAUGAGGAUCACCCAUGUCAGGAUAUCAUUAUAUUUUAUUAUUUUAUUUAUAUGAGAAGGGACUAUUA | 87.7 | 60.1 |  | 
35 | AAAACAUGAGGAUCACCCAUGUAAAGAUCGGUUAAUGAAAGUGAGGAUAUACAAAAUUUUAUAGAGUAGAAGGCACUGGGUACA |  |  | 28.7 | 30.1
36 | UUAGAACAUGAGGAUCACCCAUGUGAGGAUAUGCAAUACUAAUAUUAAGAUAAUUAUAGCAGAAGGCACGUAGU | 34.3 | 47.7 |  | 
37 | UCGGGUUAUACAGGAUAUGUUUAGGUUUAUUCAUGCAGUUAUUAAUUUAUGACAGAAGGGUAUACAUGAGGAUCACCCAUGUCA | 542 | 387 |  | 
38 | GUAUCUUAUGAGAAGGCGAUCAUGAAACAUGAUCGAGGAUAUCAUGUAAACAUGAGGAUCACCCAUGUAUGGGUAUUAUGGUAC |  |  | 179 | 71.9
39 | ACAUGAUAUGUAGGAUAUCACAACAUGAGUUUUAAAAUUGUAAUUUAGGAUUGAGAAGGACAUUUACAUGAGGAUCACCCAUGU | 18.6 | 14.7 |  | 
40 | CGCUCAAGAGAGAAGGAUAGAGUCAGAAGGCGUUACAUGAGGAUCACCCAUGUAUAGUAGUGUAACGAGGAUAUGAAAUGAGCG | 194 | 250 |  | 
41 | AACACGUGAGGAUAUACAUGAGGAUCACCCAUGUUGGUACAAUCCUGUCCGACUAUCCGUAGAAGGCAUUGACU | 38.7 |  |  | 
42 | AGAAAGAAGCAAGGAUAUUGUAAAAUUAAUGUACAAGAAGGUGCUGUUUAUGUCUCUUAACAUGAGGAUCACCCAUGUAUUGGU |  |  | 68.6 | 45.9
